From ChEMBL document CHEMBL1914324, “Discovery of novel spirocyclic inhibitors of fatty acid amide hydrolase (FAAH). Part 2. Discovery of 7-azaspiro[3.5]nonane urea PF-04862853, an orally efficacious inhibitor of fatty acid amide hydrolase (FAAH) for pain” (Bioorg Med Chem Lett, 2011)
The source made the active and inactive calls.

Legend:
[1] = target: T1, Voltage-gated inwardly rectifying potassium channel KCNH2 (Homo sapiens, UniProt Q12809); assay: Displacement of dofetilide from ERG
[2] = target: T2, Fatty-acid amide hydrolase 1 (Homo sapiens) (UniProt O00519); assay: Inhibition of FAAH in human liver proteomes using rhodamine-tagged fluorophosphonate probe at 100 uM by competitive activity-based protein profiling method
T2 sequence (whole entry): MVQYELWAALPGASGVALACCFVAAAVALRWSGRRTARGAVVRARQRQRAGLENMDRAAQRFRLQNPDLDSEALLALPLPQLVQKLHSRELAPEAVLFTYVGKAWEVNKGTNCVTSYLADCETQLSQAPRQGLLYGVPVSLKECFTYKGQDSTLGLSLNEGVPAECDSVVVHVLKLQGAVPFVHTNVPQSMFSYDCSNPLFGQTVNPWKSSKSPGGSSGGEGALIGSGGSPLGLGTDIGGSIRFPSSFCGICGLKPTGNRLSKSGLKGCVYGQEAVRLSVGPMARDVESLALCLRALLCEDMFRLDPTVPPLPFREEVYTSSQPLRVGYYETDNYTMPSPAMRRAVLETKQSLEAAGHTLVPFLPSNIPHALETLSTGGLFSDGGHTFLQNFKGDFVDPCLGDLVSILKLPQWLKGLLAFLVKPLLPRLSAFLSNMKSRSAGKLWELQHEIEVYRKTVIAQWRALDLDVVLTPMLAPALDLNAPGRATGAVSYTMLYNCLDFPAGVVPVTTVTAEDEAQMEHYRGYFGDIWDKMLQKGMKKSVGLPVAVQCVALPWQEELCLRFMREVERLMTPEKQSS
Summary of the method: (§1)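 Competitive activity-based protein profiling against >200 human serine hydrolases, FAAH included. Compound tested at 100 µM in human brain membrane and soluble liver proteomes. Residual hydrolase activity labelled with a rhodamine-tagged fluorophosphonate probe.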

[3] = target: T3, Fatty-acid amide hydrolase 1 (Rattus norvegicus) (UniProt P97612); assay: Ratio of Kinact to Ki for rat FAAH activity
T3 sequence (whole entry): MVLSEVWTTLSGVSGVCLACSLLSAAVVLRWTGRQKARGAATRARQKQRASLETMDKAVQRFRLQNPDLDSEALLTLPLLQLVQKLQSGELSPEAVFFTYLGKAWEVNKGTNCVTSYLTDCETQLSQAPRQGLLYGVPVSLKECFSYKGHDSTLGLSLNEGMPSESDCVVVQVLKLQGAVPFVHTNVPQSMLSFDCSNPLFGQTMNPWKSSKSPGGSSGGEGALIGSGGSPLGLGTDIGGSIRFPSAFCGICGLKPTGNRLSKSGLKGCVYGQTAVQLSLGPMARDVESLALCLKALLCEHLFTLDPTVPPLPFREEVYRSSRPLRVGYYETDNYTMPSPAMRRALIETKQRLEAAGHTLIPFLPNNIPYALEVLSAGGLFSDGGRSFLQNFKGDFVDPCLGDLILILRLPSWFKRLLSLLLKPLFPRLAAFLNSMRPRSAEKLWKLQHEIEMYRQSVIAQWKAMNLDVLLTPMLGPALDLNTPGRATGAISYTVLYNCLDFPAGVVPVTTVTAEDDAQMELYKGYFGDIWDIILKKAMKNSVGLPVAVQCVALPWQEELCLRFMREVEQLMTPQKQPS
Summary of the method: (§2)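 kinact/Ki determined against human and rat FAAH. Each value is the average of at least two independent determinations.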

[4] = Inhibition of cytochrome P450; type: ADME
[5] = target: T2, Fatty-acid amide hydrolase 1 (Homo sapiens); assay: Ratio of Kinact to Ki for human FAAH activity; summary of the method: as §2
[6] = tested on: Rattus norvegicus; assay: Inhibition of FAAH in rat CFA model at 3 mg/kg, po after 3 hrs; type: functional; conditions: for minimal effective dose: read-out: MED
[7] = target: T2, Fatty-acid amide hydrolase 1 (Homo sapiens); assay: Inhibition of FAAH in human brain membrane using rhodamine-tagged fluorophosphonate probe at 100 uM by competitive activity-based protein profiling method; type: cell membranes; summary of the method: as §1
[8] = Plasma concentration in rat CFA model at 3 mg/kg, po after 4 hrs; type: ADME, organism-based; parameters: dose 3 mg/kg, route oral
Summary of the method: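 CFA rats given compound orally; plasma sampled 4 h post dose. Compound levels determined by LC/MS. n = 4 animals/group.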

[9] = tested on: Salmonella typhimurium; assay: Mutagenic activity in Salmonella Typhimurium by Ames test; type: toxicity, organism-based; conditions: salmonella enterica subsp. enterica serovar typhimurium
[10] = tested on: Rattus norvegicus; assay: Volume of distribution at steady state in rat CFA model at 3 mg/kg, po; type: ADME, organism-based; parameters: dose 3 mg/kg, route oral; conditions: in vivo
[11] = Genotoxicity in micronucleus
[12] = tested on: Rattus norvegicus; assay: Inhibition of FAAH in rat CFA model leukocytes assessed as residual activity using 3H-anandamide as substrate at 0.3 mg/kg, po after 4 hrs; type: functional, organism-based; parameters: dose 0.3 mg/kg
Summary of the method: (§3)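 Rats with CFA-induced inflammatory pain dosed orally. Brain tissue and leukocytes collected 4 h post dose. Residual FAAH activity measured with 3H-anandamide as substrate. n = 4 animals/group. PK, biomarker and behavioural samples taken from the same animals.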

[13] = Clearance in rat CFA model at 3 mg/kg, po; type: ADME, organism-based; parameters: dose 3 mg/kg, route oral; conditions: in vivo
Summary of the method: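 Rats in the CFA model screened at a single oral dose of 3 mpk. Plasma compound concentrations determined, including at 24 h. Clearance estimated from the 3 h and 24 h time points.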

[14] = Volume of distribution at steady state in dog; type: ADME, organism-based, Canis lupus familiaris; conditions: in vivo, read-out: Vdss
[15] = Clearance in dog; type: ADME, organism-based, Canis lupus familiaris; conditions: in vivo
[16] = Half life in rat CFA model at 3 mg/kg, po; type: ADME, organism-based; parameters: dose 3 mg/kg, route oral; conditions: in vivo
[17] = Oral bioavailability in dog; type: ADME, organism-based, Canis lupus familiaris; conditions: in vivo
[18] = target: T1, Voltage-gated inwardly rectifying potassium channel KCNH2; assay: Inhibition of human ERG
[19] = tested on: Rattus norvegicus; assay: Inhibition of FAAH in rat CFA model brain isolates assessed as residual activity using 3H-anandamide as substrate at 0.3 mg/kg, po after 4 hrs; type: functional, organism-based; parameters: dose 0.3 mg/kg; summary of the method: as §3
[20] = Oral bioavailability in rat CFA model at 3 mg/kg; type: ADME, organism-based; conditions: in vivo
[21] = tested on: Rattus norvegicus; assay: Inhibition of FAAH in orally dosed rat CFA model assessed as elevation of […]anandamide concentration in plasma after 4 hrs; type: functional, organism-based
[22] = species: Rattus norvegicus; assay: Antiinflammatory activity against rat CFA model assessed as minimum effective dose after 4 hrs; type: functional; conditions: read-out: MED
Summary of the method: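 CFA inflammatory pain model in rats given compound orally. Paw withdrawal threshold assessed with von Frey filaments 4 h post dose. N = 8 animals/group; significance versus vehicle by ANOVA/Dunnett's (p <0.05). Minimum efficacious dose defined as exposure giving >95% FAAH inhibition.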

[23] = Half life in dog; type: ADME, organism-based, Canis lupus familiaris; conditions: in vivo
[24] = tested on: Rattus norvegicus; assay: Inhibition of FAAH in orally dosed rat CFA model assessed as elevation of […]anandamide concentration in brain after 4 hrs; type: functional, organism-based

T1 sequence (Q12809 whole entry): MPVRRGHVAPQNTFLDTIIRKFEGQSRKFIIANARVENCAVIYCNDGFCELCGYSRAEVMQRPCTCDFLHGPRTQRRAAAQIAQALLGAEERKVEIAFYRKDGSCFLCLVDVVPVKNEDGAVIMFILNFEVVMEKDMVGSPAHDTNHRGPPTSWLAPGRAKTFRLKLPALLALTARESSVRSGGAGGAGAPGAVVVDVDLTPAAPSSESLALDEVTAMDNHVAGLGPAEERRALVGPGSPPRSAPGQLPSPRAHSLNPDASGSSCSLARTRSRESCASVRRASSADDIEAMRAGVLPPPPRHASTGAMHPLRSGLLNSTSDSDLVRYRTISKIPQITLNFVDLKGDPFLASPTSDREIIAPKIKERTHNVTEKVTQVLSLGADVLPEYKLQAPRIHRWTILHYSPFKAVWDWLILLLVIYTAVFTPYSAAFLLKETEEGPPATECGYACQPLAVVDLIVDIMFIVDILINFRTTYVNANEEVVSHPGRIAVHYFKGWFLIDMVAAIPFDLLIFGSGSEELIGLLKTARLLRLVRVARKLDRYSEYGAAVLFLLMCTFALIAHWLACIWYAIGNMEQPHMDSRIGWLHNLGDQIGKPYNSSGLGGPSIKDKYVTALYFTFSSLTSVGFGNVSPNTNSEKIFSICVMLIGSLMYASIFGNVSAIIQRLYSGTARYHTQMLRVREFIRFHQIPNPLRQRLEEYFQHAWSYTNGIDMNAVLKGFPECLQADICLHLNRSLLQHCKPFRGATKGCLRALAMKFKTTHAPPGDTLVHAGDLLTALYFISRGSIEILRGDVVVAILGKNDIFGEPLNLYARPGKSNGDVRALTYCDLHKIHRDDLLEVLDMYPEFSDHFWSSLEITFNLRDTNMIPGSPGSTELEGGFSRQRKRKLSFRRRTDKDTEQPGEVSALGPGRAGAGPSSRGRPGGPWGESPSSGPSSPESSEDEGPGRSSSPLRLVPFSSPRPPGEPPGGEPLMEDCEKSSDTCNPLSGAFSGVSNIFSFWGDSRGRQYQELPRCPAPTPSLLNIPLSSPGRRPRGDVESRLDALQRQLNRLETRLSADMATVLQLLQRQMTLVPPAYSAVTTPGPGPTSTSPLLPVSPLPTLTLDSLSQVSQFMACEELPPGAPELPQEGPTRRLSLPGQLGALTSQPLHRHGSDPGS

Row | Compound | inhibition (INH) [1] | inhibition [2] | Ratio [3] [M⁻¹ s⁻¹] | inhibition (INH) [4] | Ratio [5] [M⁻¹ s⁻¹] | activity call (active/not active) [6] | minimal effective dose [6] [mg/kg] | inhibition [7] | further results
1 | Cc1noc(NC(=O)N2CCC3(CC2)CC(c2cccc(OC(F)(F)F)c2)C3)c1C | Not Active | Active | 3860 | Not Active | 2830 | Active | 1 | Active | 
2 | Cn1nnnc1NC(=O)N1CCC2(CC1)CC(c1cccc(C(F)(F)F)c1)CO2 (stereo in doubt; form 1) [listing 1 of 2 here] |  | Active | 2160 |  | 4600 | Active |  | Active | 
3 | Cn1nnnc1NC(=O)N1CCC2(CC1)CC(c1cccc(C(F)(F)F)c1)C2 | Not Active | Active | 5750 | Not Active | 12400 | Active | 1 | Active | 
4 | CCc1cccc(C2CC3(CCN(C(=O)Nc4onc(C)c4C)CC3)C2)c1 | Not Active | Active | 1340 | Not Active | 5670 | inactive |  | Active | 
5 | Cn1nnnc1NC(=O)N1CCC2(CC1)CC(c1cccc(OC(F)(F)F)c1)C2 | Not Active | Active | 4570 | Not Active | 13200 | Active | 0.1 | Active | 
6 | Cn1nnnc1NC(=O)N1CCC2(CC1)CC(c1cccc(C(F)(F)F)c1)CO2 (stereo in doubt; form 1) [listing 2 of 2 here] | Not Active |  |  | Not Active |  |  | 1 |  | 
7 | Cc1noc(NC(=O)N2CCC3(CC2)CC(c2cccc(Cl)c2)C3)c1C | Not Active | Active | 3560 | Not Active | 3940 | Active | 1 | Active | 
8 | Cc1noc(NC(=O)N2CCC3(CC2)CC(c2ccc(C#N)cc2)CO3)c1C (racemic) |  |  | 26.1 |  | 43.2 |  |  |  | 
9 | COc1ccc(C2CC3(CCN(C(=O)Nc4onc(C)c4C)CC3)C2)cc1 |  |  | 585 |  | 1760 |  |  |  | 
10 | Cn1nnnc1NC(=O)N1CCC2(CC1)CC(c1cccc(OC(F)(F)F)c1)CO2 (stereo not drawn) | Not Active | Active | 4560 | Not Active | 7110 | Active | 0.1 | Active | 
11 | Cc1noc(NC(=O)N2CCC3(CC2)CC(c2ccc(C(F)(F)F)cc2)CO3)c1C (racemic) |  |  | 714 |  | 481 |  |  |  | 
12 | Cc1noc(NC(=O)N2CCC3(CC2)CC(c2ccc(Cl)c(Cl)c2)C3)c1C |  |  | 3470 |  | 4550 |  |  |  | 
13 | Cc1noc(NC(=O)N2CCC3(CC2)CC(c2ccc(F)c(Cl)c2)C3)c1C | Not Active | Active | 5820 | Not Active | 4190 | Active | 0.3 | Active | concentration at 4 h [8]: 459 nM; Activity [9]: Non-toxic; Vdss [10]: 3.4 L/kg; Activity [11]: Non-toxic; inhibition [12]: Active; CL/F [13]: 8.5 mL/min/kg; Vd [14]: 5 L/kg; clearance [15]: 11.1 mL/min/kg; half-life [16]: 7.1 h; bioavailability [17]: 33%; inhibition (INH) [18]: Not Active; inhibition [19]: Active; bioavailability [20]: 53%; inhibition [21]: Dose-dependent effect; minimal effective dose [22]: 0.3 mg/kg; half-life [23]: 7.8 h; inhibition [24]: Dose-dependent effect
